Tests used:
[1] = target: recombinant human CYP1A2 (Homo sapiens, UniProt P05177); test: DB289 consumption by recombinant CYP1A2; type: in vitro ADME; conditions: 3.0 μM DB289, 50 pmol/ml P450, 15 min
Outline: (§1)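 Baculovirus-insect-cell Supersomes coexpressing human P450 with NADPH-P450 reductase; the CYP2E1 enzyme also had cytochrome b5. 3.0 μM substrate, 50 pmol/ml P450 (100 pmol/ml for CYP2C8 and CYP2C9), in 100 mM phosphate pH 7.4 with 3.3 mM MgCl2 and 1 mM NADPH, 37°C, 15 min. Quenched in ice-cold acidified acetonitrile with deuterated internal standard, then LC/MS/MS. Percent consumed relative to 0 min; control Supersomes; duplicates.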

[2] = target: T1, CYP2A6 (Homo sapiens, UniProt P11509); test: DB289 consumption by recombinant CYP2A6; type: in vitro ADME; conditions: 3.0 μM DB289, 50 pmol/ml P450, 15 min
Outline: as §1

[3] = target: CYP2C9 (Homo sapiens, UniProt P11712); test: DB289 consumption by recombinant CYP2C9; type: in vitro ADME; conditions: 3.0 μM DB289, 100 pmol/ml P450, 15 min
Outline: as §1

[4] = target: T2, CYP2J2 (Homo sapiens, UniProt P51589); test: DB289 consumption by recombinant CYP2J2; type: in vitro ADME; conditions: 3.0 μM DB289, 50 pmol/ml P450, 15 min
T2 sequence (P51589 1-502): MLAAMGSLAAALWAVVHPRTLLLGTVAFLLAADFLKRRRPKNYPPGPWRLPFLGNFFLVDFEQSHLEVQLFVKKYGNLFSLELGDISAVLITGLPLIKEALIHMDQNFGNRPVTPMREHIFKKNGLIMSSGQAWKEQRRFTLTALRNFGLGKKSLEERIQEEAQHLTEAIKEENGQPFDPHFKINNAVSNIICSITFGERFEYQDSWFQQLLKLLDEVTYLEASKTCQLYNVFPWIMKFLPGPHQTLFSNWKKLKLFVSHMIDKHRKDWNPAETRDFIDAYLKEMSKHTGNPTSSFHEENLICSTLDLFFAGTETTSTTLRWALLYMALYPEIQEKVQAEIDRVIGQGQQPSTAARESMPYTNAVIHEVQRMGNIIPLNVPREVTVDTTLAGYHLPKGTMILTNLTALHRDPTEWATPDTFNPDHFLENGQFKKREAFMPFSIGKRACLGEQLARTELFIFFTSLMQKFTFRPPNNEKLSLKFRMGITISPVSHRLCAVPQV
Outline: (§2)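 A second recombinant panel (Supersomes; the CYP2J2, CYP3A7 and CYP4F forms coexpressed with reductase and cytochrome b5). Each enzyme was incubated alone with 3.0 μM substrate and NADPH in pH 7.4 phosphate/MgCl2 at 37°C for 15 min. Acetonitrile quench with internal standard, centrifugation, LC/MS/MS. Percent consumed normalised to 0 min. Control Supersomes; means of duplicates.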

[5] = target: T3, recombinant CYP4F2 (Homo sapiens, UniProt P78329); test: DB289 consumption by recombinant CYP4F2; type: in vitro ADME; conditions: 3.0 μM DB289, 50 pmol/ml P450, 15 min
T3 sequence (P78329 5-520): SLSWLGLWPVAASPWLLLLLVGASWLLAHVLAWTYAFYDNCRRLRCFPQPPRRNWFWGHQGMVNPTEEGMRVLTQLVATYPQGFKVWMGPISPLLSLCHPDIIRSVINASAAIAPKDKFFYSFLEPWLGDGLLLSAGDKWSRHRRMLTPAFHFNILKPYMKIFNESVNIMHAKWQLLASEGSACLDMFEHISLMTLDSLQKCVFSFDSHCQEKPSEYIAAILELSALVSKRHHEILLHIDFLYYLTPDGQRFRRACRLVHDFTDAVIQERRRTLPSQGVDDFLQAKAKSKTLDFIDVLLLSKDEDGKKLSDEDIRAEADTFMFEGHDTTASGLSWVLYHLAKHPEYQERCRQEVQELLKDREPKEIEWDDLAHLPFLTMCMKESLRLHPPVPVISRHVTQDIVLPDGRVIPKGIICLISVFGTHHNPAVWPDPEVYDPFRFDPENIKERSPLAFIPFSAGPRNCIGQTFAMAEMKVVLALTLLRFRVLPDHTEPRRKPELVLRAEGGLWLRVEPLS
Outline: as §2

[6] = target: T4, recombinant CYP4F3B (Homo sapiens, UniProt Q08477); test: DB289 consumption by recombinant CYP4F3B; type: in vitro ADME; conditions: 3.0 μM DB289, 50 pmol/ml P450, 15 min
T4 sequence (Q08477 1-520 isoform Q08477-2): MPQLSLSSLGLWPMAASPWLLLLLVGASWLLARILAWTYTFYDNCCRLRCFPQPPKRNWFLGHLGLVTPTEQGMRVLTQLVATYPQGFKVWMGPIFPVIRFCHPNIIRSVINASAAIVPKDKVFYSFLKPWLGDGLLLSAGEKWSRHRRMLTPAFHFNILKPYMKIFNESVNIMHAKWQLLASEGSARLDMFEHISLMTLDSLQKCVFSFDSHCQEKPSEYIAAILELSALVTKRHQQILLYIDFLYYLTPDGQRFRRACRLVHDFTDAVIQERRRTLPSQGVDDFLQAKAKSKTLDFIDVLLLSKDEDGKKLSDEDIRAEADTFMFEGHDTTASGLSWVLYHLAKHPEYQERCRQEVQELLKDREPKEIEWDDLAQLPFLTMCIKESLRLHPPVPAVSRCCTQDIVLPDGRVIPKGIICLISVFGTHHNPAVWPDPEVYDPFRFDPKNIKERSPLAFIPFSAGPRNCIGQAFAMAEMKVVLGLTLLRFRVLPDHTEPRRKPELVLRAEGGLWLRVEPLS
Outline: as §2

[7] = target: CYP4A11 (Homo sapiens, UniProt Q02928); test: DB289 consumption by recombinant CYP4A11; type: in vitro ADME; conditions: 3.0 μM DB289, 50 pmol/ml P450, 15 min
[8] = target: T1, CYP2A6; test: Inhibition of P450 activities by DB289: coumarin 7-hydroxylation; type: in vitro ADME; conditions: 3.0 μM DB289, pooled HLMs 0.25 mg/ml
Outline: (§3)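 Test compound (3.0 μM) was preincubated 0 and 15 min with pooled microsomes (0.25 mg/ml) and 2 mM NADPH (final concentrations). A P450-selective marker substrate was then added and marker activity measured. Reference selective chemical inhibitors were run for comparison (none for CYP4A11). Solvent-only controls.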

[9] = target: CYP2C19 (Homo sapiens, UniProt P33261); test: Inhibition of P450 activities by DB289: S-mephenytoin 4′-hydroxylation; type: in vitro ADME; conditions: 3.0 μM DB289, pooled HLMs 0.25 mg/ml
Outline: as §3

[10] = target: CYP2D6 (Homo sapiens, UniProt P10635); test: Inhibition of P450 activities by DB289: debrisoquine 4-hydroxylation; type: in vitro ADME; conditions: 3.0 μM DB289, pooled HLMs 0.25 mg/ml
Outline: as §3

[11] = DB289 metabolism by heat-inactivated human liver microsomes; type: in vitro ADME; conditions: 60°C for 90 s; data not shown
Outline: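 Human liver microsomes were heated at 60°C for 90 s before incubation to inactivate flavin monooxygenase. Then used in standard NADPH incubations (pH 7.4 phosphate, MgCl2, 37°C) to test FMO contribution to substrate metabolism.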

[12] = oral; ref Yeates, 2003; cited from earlier work
[13] = ref Fitzpatrick et al., 2004; cited from earlier work

T1 sequence (P11509 whole entry): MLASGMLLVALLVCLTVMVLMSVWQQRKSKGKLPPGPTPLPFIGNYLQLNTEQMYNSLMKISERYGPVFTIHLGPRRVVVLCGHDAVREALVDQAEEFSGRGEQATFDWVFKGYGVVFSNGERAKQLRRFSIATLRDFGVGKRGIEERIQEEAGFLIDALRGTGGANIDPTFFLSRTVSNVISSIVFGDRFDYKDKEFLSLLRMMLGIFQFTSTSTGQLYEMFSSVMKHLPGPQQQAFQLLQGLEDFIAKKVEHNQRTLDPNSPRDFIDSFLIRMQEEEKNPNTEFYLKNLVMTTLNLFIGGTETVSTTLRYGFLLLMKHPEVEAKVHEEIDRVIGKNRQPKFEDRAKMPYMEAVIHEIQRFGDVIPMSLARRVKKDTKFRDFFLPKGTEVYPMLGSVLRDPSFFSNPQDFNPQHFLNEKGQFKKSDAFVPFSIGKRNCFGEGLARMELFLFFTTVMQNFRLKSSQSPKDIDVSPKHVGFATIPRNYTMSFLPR
recombinant human CYP1A2, sequence (P05177 2-516 limits assumed): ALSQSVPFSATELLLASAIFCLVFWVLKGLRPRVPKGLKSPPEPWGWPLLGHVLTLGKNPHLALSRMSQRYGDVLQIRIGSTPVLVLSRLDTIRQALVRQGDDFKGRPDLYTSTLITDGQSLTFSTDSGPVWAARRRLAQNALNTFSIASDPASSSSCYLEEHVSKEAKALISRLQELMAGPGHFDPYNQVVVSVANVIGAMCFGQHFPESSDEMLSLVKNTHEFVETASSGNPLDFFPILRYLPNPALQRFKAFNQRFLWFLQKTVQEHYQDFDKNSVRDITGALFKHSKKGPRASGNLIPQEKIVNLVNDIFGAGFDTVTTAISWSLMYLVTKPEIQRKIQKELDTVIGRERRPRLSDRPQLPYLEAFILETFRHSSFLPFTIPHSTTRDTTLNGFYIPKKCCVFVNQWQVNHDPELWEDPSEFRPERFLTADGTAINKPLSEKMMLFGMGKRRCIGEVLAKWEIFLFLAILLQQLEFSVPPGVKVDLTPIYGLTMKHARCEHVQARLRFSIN
CYP2D6, sequence (P10635 whole entry): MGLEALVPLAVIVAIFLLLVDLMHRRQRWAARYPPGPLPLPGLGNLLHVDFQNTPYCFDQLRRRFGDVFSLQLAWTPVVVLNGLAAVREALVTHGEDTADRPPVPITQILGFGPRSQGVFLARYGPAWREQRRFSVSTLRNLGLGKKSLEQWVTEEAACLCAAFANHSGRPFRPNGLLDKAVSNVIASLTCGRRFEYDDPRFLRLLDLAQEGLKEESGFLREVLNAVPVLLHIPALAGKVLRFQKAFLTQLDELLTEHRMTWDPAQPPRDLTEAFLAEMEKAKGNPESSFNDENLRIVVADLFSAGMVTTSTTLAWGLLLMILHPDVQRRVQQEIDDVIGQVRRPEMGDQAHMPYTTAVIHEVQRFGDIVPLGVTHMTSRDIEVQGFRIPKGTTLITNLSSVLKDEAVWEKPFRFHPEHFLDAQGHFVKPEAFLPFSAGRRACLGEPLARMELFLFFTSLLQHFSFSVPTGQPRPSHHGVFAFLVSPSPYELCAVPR
CYP2C19, sequence (P33261 whole entry): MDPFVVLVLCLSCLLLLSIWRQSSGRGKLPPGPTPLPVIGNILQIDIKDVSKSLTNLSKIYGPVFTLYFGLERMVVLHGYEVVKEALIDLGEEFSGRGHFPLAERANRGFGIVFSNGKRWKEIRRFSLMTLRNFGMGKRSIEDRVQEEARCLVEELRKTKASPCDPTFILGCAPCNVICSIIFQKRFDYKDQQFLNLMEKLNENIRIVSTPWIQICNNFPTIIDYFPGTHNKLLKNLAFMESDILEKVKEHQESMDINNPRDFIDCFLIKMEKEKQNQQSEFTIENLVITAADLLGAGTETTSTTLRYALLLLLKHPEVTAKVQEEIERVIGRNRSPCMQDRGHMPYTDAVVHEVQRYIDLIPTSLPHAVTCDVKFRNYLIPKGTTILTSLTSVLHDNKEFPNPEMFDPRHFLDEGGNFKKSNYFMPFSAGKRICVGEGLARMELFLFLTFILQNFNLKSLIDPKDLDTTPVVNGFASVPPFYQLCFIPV
CYP4A11, sequence (Q02928 5-519): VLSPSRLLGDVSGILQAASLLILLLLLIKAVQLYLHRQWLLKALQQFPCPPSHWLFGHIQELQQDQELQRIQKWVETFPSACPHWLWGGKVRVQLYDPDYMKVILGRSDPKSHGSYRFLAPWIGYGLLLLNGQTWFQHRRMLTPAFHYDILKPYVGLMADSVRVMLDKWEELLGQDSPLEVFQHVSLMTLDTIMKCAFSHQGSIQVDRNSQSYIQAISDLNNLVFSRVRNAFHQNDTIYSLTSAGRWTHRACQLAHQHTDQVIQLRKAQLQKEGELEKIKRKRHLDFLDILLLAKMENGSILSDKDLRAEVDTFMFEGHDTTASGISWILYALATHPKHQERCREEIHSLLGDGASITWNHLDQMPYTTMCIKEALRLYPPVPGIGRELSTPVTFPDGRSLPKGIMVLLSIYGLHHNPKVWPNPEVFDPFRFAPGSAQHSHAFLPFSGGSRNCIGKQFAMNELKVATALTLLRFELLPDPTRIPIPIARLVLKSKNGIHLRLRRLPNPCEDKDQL
CYP2C9, sequence (P11712 whole entry): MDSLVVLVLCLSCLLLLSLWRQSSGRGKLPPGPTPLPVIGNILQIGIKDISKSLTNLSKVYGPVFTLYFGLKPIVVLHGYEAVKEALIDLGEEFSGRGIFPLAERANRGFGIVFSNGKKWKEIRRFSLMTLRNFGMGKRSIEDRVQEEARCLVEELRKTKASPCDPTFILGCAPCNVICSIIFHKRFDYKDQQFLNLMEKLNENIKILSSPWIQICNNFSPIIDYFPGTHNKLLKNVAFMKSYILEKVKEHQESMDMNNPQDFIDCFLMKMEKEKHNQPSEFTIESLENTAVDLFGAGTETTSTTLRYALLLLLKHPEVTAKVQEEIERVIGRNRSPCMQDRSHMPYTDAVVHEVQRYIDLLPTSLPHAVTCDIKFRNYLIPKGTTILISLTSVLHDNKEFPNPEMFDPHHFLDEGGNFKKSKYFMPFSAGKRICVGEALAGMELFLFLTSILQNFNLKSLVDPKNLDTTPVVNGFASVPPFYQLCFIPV

CON=C(N)c1ccc(-c2ccc(-c3ccc(C(N)=NOC)cc3)o2)cc1 [DB289, 2,5-bis(4-amidinophenyl)furan-bis-O-methylamidoxime]
percentage of substrate consumed [1]: 61% | percentage of substrate consumed [2]: less than 5% | percentage of substrate consumed [3]: less than 5% | percentage of substrate consumed [4]: 85% | percentage of substrate consumed [5]: 98% | percentage of substrate consumed [6]: 40% | percentage of substrate consumed [7]: less than 5% | inhibition of CYP2A6 activity [8]: minimal to no inhibition | inhibition of CYP2C19 activity [9]: minimal to no inhibition | inhibition of CYP2D6 activity [10]: minimal to no inhibition | effect of heat inactivation of microsomes on DB289 metabolism [11]: did not impede DB289 metabolism | tolerability [12]: well tolerated, with no serious side effects | plasma protein binding [13]: high plasma protein-binding

— paper PMC2077835 (Drug metabolism and disposition: the biological fate of …, 2006)
